{"source": "ChEMBL document CHEMBL1148398", "about": "“Design, synthesis, and biological evaluation of thio-containing compounds with serum HDL-cholesterol-elevating properties” (2004)", "key": {"[1]": {"system": "Cricetinae gen. sp.", "test": "Effect of compound on aspartate aminotransferase (AST) levels in 3rd group of cholesterol-fed male hamsters at 30 mg/kg/day after 14 days of treatment", "conditions": "Mesocricetus auratus"}, "[2]": {"system": "Rattus norvegicus", "test": "Effect of compound on triglycerides level in 3rd group of normal chow-fed male rats after a dose of 5 mg/kg/day", "assay_type": "functional, organism-based", "procedure,_shortened": "(§1)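 Male Sprague–Dawley CD rats (60–80 g) on Purina 5001 chow with a reverse 12 h light/dark cycle. Dosed once daily by oral gavage for 4 days, suspended in 1.3% Tween 80 / 0.25% CMC. Fasted overnight and bled 24 h after the last dose. Serum TC and glycerol-blanked TG measured enzymatically; VLDL-C by FPLC fractionation with cholesterol assay. n=6, mean ± SEM.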"}, "[3]": {"system": "Cricetinae gen. sp.", "test": "Effect of compound on very low-density lipoprotein cholesterol levels in 4th group of cholesterol-fed male hamsters at 100 mg/kg/day after 14 days of treatment", "conditions": "Mesocricetus auratus"}, "[4]": {"system": "Rattus norvegicus", "test": "Effect of compound on aspartate aminotransferase (AST) levels in 3rd group of normal chow-fed male rats after a dose of 5 mg/kg/day", "assay_type": "functional, organism-based", "procedure,_shortened": "(§2)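 Male Sprague–Dawley CD rats (60–80 g) on standard chow under a reversed 12 h light/dark cycle. Compound was suspended in 1.3% Tween 80/0.25% CMC and given as a single daily oral gavage dose for 4 days. Rats were fasted overnight and killed 24 h after the last dose. Serum ALT, AST, ALKP and LDH were read on a clinical analyzer. Weight gain was start versus end weight. Mean ± SEM, n = 6.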"}, "[5]": {"system": "Cricetinae gen. sp.", "test": "Effect of compound on total plasma cholesterol levels in 4th group of cholesterol-fed male hamsters at 100 mg/kg/day after 14 days of treatment", "conditions": "Mesocricetus auratus"}, "[6]": {"system": "Rattus norvegicus", "test": "Effect of compound on very low-density lipoprotein cholesterol levels in 7th group of normal chow-fed male rats after a dose of 100 mg/kg/day", "assay_type": "functional, organism-based", "procedure,_shortened": "as §1"}, "[7]": {"system": "Rattus norvegicus", "test": "Effect of compound on low-density lipoprotein cholesterol levels in 7th group of normal chow-fed male rats after a dose of 100 mg/kg/day", "assay_type": "functional, organism-based", "procedure,_shortened": "(§3)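 Male Sprague–Dawley CD rats, 60–80 g, on standard chow with reverse 12 h light/dark cycle. One oral gavage dose daily for 4 days, suspended in 1.3% Tween 80 and 0.25% CMC. Fasted overnight; sacrificed 24 h after the last dose. Serum TC on clinical analyzer, lipoproteins by FPLC with cholesterol per fraction, T4 on analyzer. Mean ± SEM, six rats per group.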"}, "[8]": {"system": "Rattus norvegicus", "test": "Effect of compound on alanine aminotransferase (ALT) levels in 4th group of normal chow-fed male rats after a dose of 10 mg/kg/day"}, "[9]": {"system": "Rattus norvegicus", "test": "Effect of compound on low-density lipoprotein cholesterol levels in 4th group of normal chow-fed male rats after a dose of 10 mg/kg/day", "assay_type": "functional, organism-based", "procedure,_shortened": "as §3"}, "[10]": {"system": "Rattus norvegicus", "test": "Effect of compound on serum high-density lipoprotein cholesterol concentration in chow-fed male rats at a dose of 0 mg/kg/day", "assay_type": "functional, organism-based", "procedure,_shortened": "(§4)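 Separate dose-response study in male Sprague–Dawley CD rats, 60–80 g, on chow. Oral gavage once daily for 4 days in 1.3% Tween 80 / 0.25% CMC; fasted overnight, bled 24 h after last dose. Apo-A1 by ELISA with rabbit anti-rat primary, alkaline phosphatase-conjugated anti-rabbit IgG and p-nitrophenyl phosphate substrate. HDL-C by FPLC fractionation. Mean ± SEM, six per group.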"}, "[11]": {"system": "Cricetinae gen. sp.", "test": "Effect of compound on high-density lipoprotein cholesterol levels in 2nd group of cholesterol-fed male hamsters at 10 mg/kg/day after 14 days of treatment", "assay_type": "functional, organism-based"}, "[12]": {"system": "Rattus norvegicus", "test": "Effect of compound on relative liver weight in 6th group of normal chow-fed male rats after a dose of 50 mg/kg/day", "assay_type": "functional", "procedure,_shortened": "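Chow-fed male Sprague–Dawley CD rats, 60–80 g, dosed by oral gavage once daily for 4 days in 1.3% Tween 80/0.25% CMC. Fasted overnight and sacrificed 24 h after the last dose. Liver weight expressed as % of body weight at termination. Six per group, mean ± SEM.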"}, "[13]": {"system": "Rattus norvegicus", "test": "Effect of compound on serum high-density lipoprotein cholesterol concentration in chow-fed male rats at a dose of 5 mg/kg/day", "assay_type": "functional, organism-based", "procedure,_shortened": "as §4"}, "[14]": {"system": "Cricetinae gen. sp.", "test": "Effect of compound on thyroxine levels in 1st group of cholesterol-fed male hamsters at 3 mg/kg/day after 14 days of treatment", "conditions": "Mesocricetus auratus"}, "[15]": {"system": "Rattus norvegicus", "test": "Effect of compound on aspartate aminotransferase (AST) levels in 7th group of normal chow-fed male rats after a dose of 100 mg/kg/day", "assay_type": "functional, organism-based", "procedure,_shortened": "as §2"}, "[16]": {"system": "Rattus norvegicus", "test": "Effect of compound on thyroxine levels in 6th group of normal chow-fed male rats after a dose of 50 mg/kg/day", "assay_type": "functional, organism-based", "procedure,_shortened": "as §3"}, "[17]": {"system": "Rattus norvegicus", "test": "Effect of compound on alkaline phosphatase (ALKP) levels in 3rd group of normal chow-fed male rats after a dose of 5 mg/kg/day", "assay_type": "functional, organism-based", "procedure,_shortened": "as §2"}, "[18]": {"system": "Rattus norvegicus", "test": "Effect of compound on very low-density lipoprotein cholesterol levels in 1st group of normal chow-fed male rats after a dose of 1 mg/kg/day", "assay_type": "functional, organism-based", "procedure,_shortened": "as §1"}, "[19]": {"system": "Mesocricetus auratus", "test": "Effect of compound on gain in body weight in 1st group of cholesterol-fed male hamsters at 3 mg/kg/day after 14 days of treatment"}, "[20]": {"system": "Cricetinae gen. sp.", "test": "Effect of compound on alkaline phosphatase (ALKP) levels in 1st group of cholesterol-fed male hamsters at 3 mg/kg/day after 14 days of treatment", "conditions": "Mesocricetus auratus"}, "[21]": {"system": "Cricetinae gen. sp.", "test": "Effect of compound on thyroxine levels in 3rd group of cholesterol-fed male hamsters at 30 mg/kg/day after 14 days of treatment", "conditions": "Mesocricetus auratus"}, "[22]": {"system": "Cricetinae gen. sp.", "test": "Effect of compound on lactic dehydrogenase (LDH) levels in 3rd group of cholesterol-fed male hamsters at 30 mg/kg/day after 14 days of treatment", "conditions": "Mesocricetus auratus"}, "[23]": {"system": "Rattus norvegicus", "test": "Effect of compound on thyroxine levels in 4th group of normal chow-fed male rats after a dose of 10 mg/kg/day", "assay_type": "functional, organism-based", "procedure,_shortened": "as §3"}, "[24]": {"system": "Cricetinae gen. sp.", "test": "Effect of compound on alkaline phosphatase (ALKP) levels in 2nd group of cholesterol-fed male hamsters at 10 mg/kg/day after 14 days of treatment", "conditions": "Mesocricetus auratus"}, "[25]": {"system": "Rattus norvegicus", "test": "Effect of compound on alkaline phosphatase (ALKP) levels in 5th group of normal chow-fed male rats after a dose of 20 mg/kg/day", "assay_type": "functional, organism-based", "procedure,_shortened": "as §2"}, "[26]": {"system": "Rattus norvegicus", "test": "Effect of compound on triglyceride levels in 5th group of normal chow-fed male rats after a dose of 20 mg/kg/day", "assay_type": "functional, organism-based", "procedure,_shortened": "as §1"}, "[27]": {"system": "Rattus norvegicus", "test": "Effect of compound on alkaline phosphatase (ALKP) levels in 7th group of normal chow-fed male rats after a dose of 100 mg/kg/day", "assay_type": "functional, organism-based", "procedure,_shortened": "as §2"}, "[28]": {"system": "Rattus norvegicus", "test": "Effect of compound on total plasma cholesterol levels in 4th group of normal chow-fed male rats after a dose of 10 mg/kg/day", "assay_type": "functional, organism-based", "procedure,_shortened": "as §1"}, "[29]": {"system": "Rattus norvegicus", "test": "Effect of compound on gain in body weight in 2nd group of normal chow-fed male rats after a dose of 2 mg/kg/day", "assay_type": "functional", "procedure,_shortened": "as §2"}}, "data": [{"smiles": "CCN1CC(=O)N(c2cc(Cl)ccc2C)C1=S", "values": [{"measurement": "Level", "setting": "[1]", "value": 204, "unit": "U l-1"}, {"measurement": "Serum level", "setting": "[2]", "value": 18, "unit": "mg/dL"}, {"measurement": "Serum level", "setting": "[3]", "value": 81, "unit": "mg/dL"}, {"measurement": "Level", "setting": "[4]", "value": 216, "unit": "U l-1"}, {"measurement": "Serum level", "setting": "[5]", "value": 373, "unit": "mg/dL"}, {"measurement": "Serum level", "setting": "[6]", "value": 5.7, "unit": "mg/dL"}, {"measurement": "Serum level", "setting": "[7]", "value": 8.7, "unit": "mg/dL"}, {"measurement": "Level", "setting": "[8]", "value": 58, "unit": "U l-1"}, {"measurement": "Serum level", "setting": "[9]", "value": 8.1, "unit": "mg/dL"}, {"measurement": "Serum level", "setting": "[10]", "value": 51.9, "unit": "mg/dL"}, {"measurement": "Serum level", "setting": "[11]", "value": 133, "unit": "mg/dL"}, {"measurement": "Relative liver weight", "setting": "[12]", "value": 4, "unit": "%"}, {"measurement": "Serum level", "setting": "[13]", "value": 52.4, "unit": "mg/dL"}, {"measurement": "Serum level", "setting": "[14]", "value": 5.8, "unit": "µg/dL"}, {"measurement": "Level", "setting": "[15]", "value": 214, "unit": "U l-1"}, {"measurement": "Serum level", "setting": "[16]", "value": 3.47, "unit": "µg/dL"}, {"measurement": "Level", "setting": "[17]", "value": 344, "unit": "U l-1"}, {"measurement": "Serum level", "setting": "[18]", "value": 4.3, "unit": "mg/dL"}, {"measurement": "Body weight", "setting": "[19]", "value": 10.2, "unit": "g"}, {"measurement": "Level", "setting": "[20]", "value": 154, "unit": "U l-1"}, {"measurement": "Serum level", "setting": "[21]", "value": 4.73, "unit": "µg/dL"}, {"measurement": "Level", "setting": "[22]", "value": 823, "unit": "U l-1"}, {"measurement": "Serum level", "setting": "[23]", "value": 3.98, "unit": "µg/dL"}, {"measurement": "Level", "setting": "[24]", "value": 147, "unit": "U l-1"}, {"measurement": "Level", "setting": "[25]", "value": 385, "unit": "U l-1"}, {"measurement": "Serum level", "setting": "[26]", "value": 19, "unit": "mg/dL"}, {"measurement": "Level", "setting": "[27]", "value": 382, "unit": "U l-1"}, {"measurement": "Serum level", "setting": "[28]", "value": 85, "unit": "mg/dL"}, {"measurement": "Body weight", "setting": "[29]", "value": 28.5, "unit": "g"}]}]}
